Test results taken from ChEMBL document CHEMBL1146768, “Orally active factor Xa inhibitors: 4,5,6,7-tetrahydrothiazolo[5,4-c]pyridine derivatives” (Bioorg Med Chem Lett, 2004).

Key:
[1] = biological target: Coagulation factor X (Homo sapiens, UniProt P00742); assay: In vitro inhibitory activity against human Coagulation factor X
[2] = organism: Homo sapiens; assay: Anti-coagulant activity in human plasma were evaluated with the plasma clotting time doubling concentration; assay type: functional, cell-free
[3] = biological target: Prothrombin (Homo sapiens, UniProt P00734); assay: In vitro inhibitory activity against human thrombin
[4] = test system: Rattus norvegicus; assay: Ex vivo anti-fXa activity at 6 hr after oral administration of 30 mg/kg to rats perorally; assay type: functional
Procedure, shortened: (§1)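 Male Wistar rats, fasted overnight, dosed by stomach tube with compound in 0.5% (w/v) methylcellulose; controls got vehicle alone. Blood drawn into trisodium citrate under halothane anaesthesia at set times, and platelet-poor plasma prepared.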

[5] = test system: Rattus norvegicus; assay: Ex vivo anti-coagulant activity at 6 hr after oral administration of 30 mg/kg to rats perorally; assay type: functional
[6] = test system: Rattus norvegicus; assay: Ex vivo anti-fXa activity at 3 hr after oral administration of 30 mg/kg to rats perorally; assay type: functional; procedure, shortened: as §1
[7] = test system: Rattus norvegicus; assay: Ex vivo anti-coagulant activity at 3 hr after oral administration of 30 mg/kg to rats perorally; assay type: functional
[8] = test system: Rattus norvegicus; assay: Ex vivo anti-coagulant activity at 1 hr after oral administration of 30 mg/kg to rats perorally; assay type: functional
[9] = test system: Rattus norvegicus; assay: Ex vivo anti-fXa activity at 1 hr after oral administration of 30 mg/kg to rats perorally; assay type: functional; procedure, shortened: as §1

Sequence of Coagulation factor X (P00742 41-179 limits assumed): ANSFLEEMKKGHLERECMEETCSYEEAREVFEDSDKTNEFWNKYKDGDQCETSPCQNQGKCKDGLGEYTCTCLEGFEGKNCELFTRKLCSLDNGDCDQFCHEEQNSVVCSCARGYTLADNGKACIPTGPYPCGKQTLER
Sequence of Coagulation factor X (P00742 235-488 limits assumed): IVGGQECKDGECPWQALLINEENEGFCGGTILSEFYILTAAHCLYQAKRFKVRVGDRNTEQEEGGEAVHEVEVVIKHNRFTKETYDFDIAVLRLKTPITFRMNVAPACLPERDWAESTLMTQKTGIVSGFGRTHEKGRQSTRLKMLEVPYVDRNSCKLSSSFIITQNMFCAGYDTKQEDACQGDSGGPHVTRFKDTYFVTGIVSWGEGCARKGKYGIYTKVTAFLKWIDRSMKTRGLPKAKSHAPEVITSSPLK

Row | Structure (SMILES) | IC50 [1] | Concentration [2] | IC50 [3] | Anti-fXa activity [4] | Prolongation effect [5] | Anti-fXa activity [6] | Prolongation effect [7] | Prolongation effect [8] | Anti-fXa activity [9]
1 | CN1CCc2nc(C(=O)N3CCN(S(=O)(=O)c4ccc5cc(Cl)ccc5c4)CC3C(=O)N(C)C)sc2C1 (stereo not given) | 0.13 µM | 7 µM | 6 µM | – | – | – | – | – | –
2 | CN1CCc2nc(C(=O)N3CCN(S(=O)(=O)c4ccc5cc(Cl)ccc5c4)CC3C(N)=O)sc2C1 (stereo not given) | – | 4.4 µM | 1 µM | 24.7% | 1.05 | 55.8% | 1.09 | 1.13 | 67.4%
3 | CN1CCc2nc(C(=O)N3CCN(S(=O)(=O)c4ccc5cc(Cl)ccc5c4)CC3C(=O)NCC(=O)N3CCOCC3)sc2C1 (stereo not given) | 0.025 µM | 2.1 µM | 1 µM | – | – | – | – | – | –
4 | CN1CCc2nc(C(=O)N3CCN(S(=O)(=O)c4ccc5cc(Cl)ccc5c4)CC3)sc2C1 | 0.022 µM | 6 µM | 0.56 µM | – | – | – | – | – | –
5 | CN1CCc2nc(C(=O)N3CCN(S(=O)(=O)c4ccc5cc(Cl)ccc5c4)CC3C(=O)NCc3ccccc3)sc2C1 (stereo not given) | 0.64 µM | – | 1.3 µM | – | – | – | – | – | –
6 | CN1CCc2nc(C(=O)N3CCN(S(=O)(=O)c4ccc5cc(Cl)ccc5c4)CC3C(=O)NCC(N)=O)sc2C1 (stereo not given) | 0.023 µM | 3.8 µM | 0.88 µM | – | – | – | – | – | –
7 | CNC(=O)C1CN(S(=O)(=O)c2ccc3cc(Cl)ccc3c2)CCN1C(=O)c1nc2c(s1)CN(C)CC2 (stereo not given) | 0.027 µM | 3 µM | 1.35 µM | 23.5% | 1.04 | 73.7% | 1.14 | 1.35 | 89.5%
8 | CC(C)NC(=O)C1CN(S(=O)(=O)c2ccc3cc(Cl)ccc3c2)CCN1C(=O)c1nc2c(s1)CN(C)CC2 (stereo not given) | 0.045 µM | 8.8 µM | 0.82 µM | – | – | – | – | – | –
9 | O=C(c1nc2c(s1)CNCC2)N1CCN(S(=O)(=O)c2ccc3cc(Cl)ccc3c2)CC1 | 0.06 µM | 11.2 µM | 2.9 µM | – | – | – | – | – | –
10 | C[N+]1(C)CCc2nc(C(=O)N3CCN(S(=O)(=O)c4ccc5cc(Cl)ccc5c4)CC3)sc2C1 | 0.0078 µM | 0.8 µM | 3.2 µM | – | – | – | – | – | –
